Measurements published in ChEMBL document CHEMBL4725305, “Optimizing the aryl-triazole of cjoc42 for enhanced gankyrin binding and anti-cancer activity” (Bioorg Med Chem Lett, 2020).
Calls of active or inactive are those of the source. The rule behind the calls is not given here.

Experiments:
[1] = molecular target: T1, 26S proteasome non-ATPase regulatory subunit 10 (Homo sapiens) (UniProt O75832); experiment: Binding affinity to gankyrin (unknown origin) assessed as increase in melting temperature at 300 uM by thermal shift assay
T1 sequence (whole entry): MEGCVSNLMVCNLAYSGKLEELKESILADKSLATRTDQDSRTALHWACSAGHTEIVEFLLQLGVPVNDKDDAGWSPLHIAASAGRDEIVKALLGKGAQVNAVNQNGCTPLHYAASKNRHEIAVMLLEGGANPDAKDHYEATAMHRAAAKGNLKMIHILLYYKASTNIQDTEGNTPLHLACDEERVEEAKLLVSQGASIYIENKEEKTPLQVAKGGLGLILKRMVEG
How it was run: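 Gankyrin (20 μM) incubated with test compound at 300 μM in protein thermal shift assay; denaturation temperature (T_m) measured and ΔT_m taken relative to protein without ligand. Vehicle control 5% DMSO; cjoc42 at 300 μM as reference control. Each compound tested in triplicate.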

Hep3B = experiment: Cytotoxicity against human Hep3B cells assessed as reduction in cell viability incubated for 72 hrs by MTT assay
HepG2 = experiment: Cytotoxicity against human HepG2 cells assessed as reduction in cell viability incubated for 72 hrs by MTT assay; assay type: functional, cell-based; details: HepG2, 72 h
How it was run: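 Hep3B and HepG2 cells incubated 24 h before drug addition, then exposed to compound for 72 h at 37 °C, 5% CO2; proliferation read by MTT assay and IC50 derived; tested up to 100 μM.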

MDA-MB-231 = experiment: Cytotoxicity against human MDA-MB-231 cells assessed as reduction in cell viability incubated for 48 hrs by MTT assay; assay type: functional, cell-based; details: MDA-MB-231, 48 h
How it was run: (§1)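 A549 and MDA-MB-231 cells incubated 24 h before drug addition, then exposed to compound for 48 h at 37 °C, 5% CO2; proliferation read by MTT assay and IC50 derived; tested up to 100 μM.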

A549 = experiment: Cytotoxicity against human A549 cells assessed as reduction in cell viability incubated for 48 hrs by MTT assay; assay type: functional, cell-based; details: A549, 48 h; how it was run: as §1
[2] = molecular target: T1, 26S proteasome non-ATPase regulatory subunit 10 (Homo sapiens); experiment: Potency index, ratio of change in melting temperature of Cjoc42 to change in melting temperature of compound for binding affinity to gankyrin (unknown origin) assessed as increase in melting temperature at 300 uM by thermal shift assay
How it was run: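 Gankyrin (20 μM) with compound at 300 μM in thermal shift assay, run in triplicate; ΔT_m of each compound compared with that of cjoc42 (300 μM) tested in parallel as positive control; 5% DMSO vehicle.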

Cc1ccc(S(=O)(=O)OCCCc2cn(-c3cccc(C(F)(F)F)c3)nn2)cc1
Activity [1]: Active

Cc1ccc(S(=O)(=O)OCCCc2cn(-c3ccc(C(C)C)cc3)nn2)cc1
Activity [1]: inactive

Cc1ccc(S(=O)(=O)OCCCc2cn(-c3cccnc3)nn2)cc1
Activity [1]: inactive

COc1ccc(-n2cc(CCCOS(=O)(=O)c3ccc(-c4ccccc4)cc3)nn2)cc1
Activity [1]: inactive

Cc1ccc(S(=O)(=O)OCCCc2cn(-c3ccc(C(F)(F)F)cc3)nn2)cc1
IC50 (Hep3B): 42.7 µM | IC50 (HepG2): 42.6 µM | IC50 (MDA-MB-231): > 100 µM | IC50 (A549): > 100 µM | Activity [1]: Active

Cc1ccc(S(=O)(=O)OCCCc2cn(-c3ccccc3C#N)nn2)cc1
Activity [1]: inactive

COC(=O)c1ccccc1-n1cc(CCCOS(=O)(=O)c2ccc(C)cc2)nn1
Activity [1]: inactive

Cc1ccc(-n2cc(CCCOS(=O)(=O)c3ccc(C)cc3)nn2)cc1
IC50 (Hep3B): > 100 µM | IC50 (HepG2): > 100 µM | IC50 (MDA-MB-231): 36.6 µM | IC50 (A549): 79.9 µM | Activity [1]: Active | Ratio [2]: 3

Cc1ccc(S(=O)(=O)OCCCc2cn(-c3ccc(Cl)cc3)nn2)cc1
Activity [1]: Active

Cc1ccc(S(=O)(=O)OCCCc2cn(-c3ccccc3F)nn2)cc1
Activity [1]: inactive

CCc1ccc(-n2cc(CCCOS(=O)(=O)c3ccc(C)cc3)nn2)cc1
Activity [1]: inactive

COc1cccc(-n2cc(CCCOS(=O)(=O)c3ccc(C)cc3)nn2)c1
Activity [1]: Active

Cc1ccc(S(=O)(=O)OCCCc2cn(-c3ccc(F)cc3)nn2)cc1
Activity [1]: inactive

COc1ccc(-n2cc(CCCOS(=O)(=O)c3ccc(I)cc3)nn2)cc1
Activity [1]: inactive

Cc1ccc(S(=O)(=O)OCCCc2cn(-c3ccccc3-c3ccccc3)nn2)cc1
Activity [1]: Active

Cc1ccc(S(=O)(=O)OCCCc2cn(-c3ccc(C#N)cc3)nn2)cc1
Activity [1]: inactive

CCc1ccccc1-n1cc(CCCOS(=O)(=O)c2ccc(C)cc2)nn1
Activity [1]: inactive

Cc1ccc(S(=O)(=O)OCCCc2cn(-c3ccccc3C(F)(F)F)nn2)cc1
Activity [1]: Active

Cc1ccc(S(=O)(=O)OCCCc2cn(-c3ccccc3C)nn2)cc1
Activity [1]: Active

Cc1ccc(S(=O)(=O)OCCCc2cn(-c3cccc(C#N)c3)nn2)cc1
IC50 (Hep3B): 44.9 µM | IC50 (HepG2): > 100 µM | IC50 (MDA-MB-231): > 100 µM | IC50 (A549): > 100 µM | Activity [1]: Active | Ratio [2]: 6

Cc1ccc(S(=O)(=O)OCCCc2cn(-c3cccc(C)c3)nn2)cc1
Activity [1]: Active

Cc1ccc(S(=O)(=O)OCCCc2cn(-c3ccc(I)cc3)nn2)cc1
Activity [1]: inactive

Cc1ccc(S(=O)(=O)OCCCc2cn(-c3cccc(Br)c3)nn2)cc1
Activity [1]: Active

COC(=O)c1ccc(-n2cc(CCCOS(=O)(=O)c3ccc(-c4ccccc4)cc3)nn2)cc1
IC50 (Hep3B): 26 µM

COc1ccc(-n2cc(CCCOS(=O)(=O)c3ccc(C)cc3)nn2)cc1
IC50 (Hep3B): > 100 µM | IC50 (HepG2): > 100 µM | IC50 (MDA-MB-231): 72.8 µM | IC50 (A549): 74.6 µM | Activity [1]: Active

COC(=O)c1ccc(-n2cc(CCCOS(=O)(=O)c3ccc(C)cc3)nn2)cc1
IC50 (Hep3B): > 100 µM | IC50 (HepG2): > 100 µM | IC50 (MDA-MB-231): > 100 µM | IC50 (A549): > 100 µM

Cc1ccc(S(=O)(=O)OCCCc2cn(-c3ccncc3)nn2)cc1
Activity [1]: inactive

Cc1ccc(S(=O)(=O)OCCCc2cn(-c3cccc(F)c3)nn2)cc1
IC50 (Hep3B): 82.1 µM | IC50 (HepG2): 61.8 µM | IC50 (MDA-MB-231): > 100 µM | IC50 (A549): > 100 µM | Activity [1]: Active | Ratio [2]: 5

COc1ccccc1-n1cc(CCCOS(=O)(=O)c2ccc(C)cc2)nn1
Activity [1]: Active

Cc1ccc(S(=O)(=O)OCCCc2cn(-c3ccc(Br)cc3)nn2)cc1
Activity [1]: Active

Cc1ccc(S(=O)(=O)OCCCc2cn(-c3nccs3)nn2)cc1
Activity [1]: inactive

Cc1ccc(S(=O)(=O)OCCCc2cn(-c3ccccn3)nn2)cc1
Activity [1]: inactive

Cc1ccc(S(=O)(=O)OCCCc2cn(-c3ccc(-c4ccccc4)cc3)nn2)cc1
Activity [1]: inactive

CCc1cccc(-n2cc(CCCOS(=O)(=O)c3ccc(C)cc3)nn2)c1
Activity [1]: Active

N#Cc1cccc(-n2cc(CCCOS(=O)(=O)c3ccc(I)cc3)nn2)c1
Activity [1]: inactive

N#Cc1cccc(-n2cc(CCCOS(=O)(=O)c3ccc(-c4ccccc4)cc3)nn2)c1
Activity [1]: inactive
